In ChEMBL document CHEMBL1144767, “Characterization of chemical libraries for luciferase inhibitory activity” (J Med Chem, 2008) one finds IC50 and Activity data, which are given here for 31 compounds.

Assay [1] has as its target T1, Luciferin 4-monooxygenase (Photinus pyralis, UniProt P08659). The experiment in a line: Inhibition of Photinus pyralis luciferase by PK-Light assay.
The target of assay [2] is T1, Luciferin 4-monooxygenase. The assay is described as follows: Inhibition of Photinus pyralis luciferase.
Assay [3] concerns the target T1, Luciferin 4-monooxygenase. The assay is described as follows: Inhibition of Photinus pyralis luciferase by Easy lite assay. The gist of the method: (§1)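 Detection by 2 µL of EasyLite or Kinase-Glo reagent (Kinase-Glo containing P. pennsylvanica luciferase). 1536-well luminescence. 16 two-fold concentrations, duplicate wells, repeated on two or three days.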
For assay [4], the target named is T2, Luciferin 4-monooxygenase (Photuris pensylvanica, UniProt Q27757).
T2 sequence (Q27757 whole entry): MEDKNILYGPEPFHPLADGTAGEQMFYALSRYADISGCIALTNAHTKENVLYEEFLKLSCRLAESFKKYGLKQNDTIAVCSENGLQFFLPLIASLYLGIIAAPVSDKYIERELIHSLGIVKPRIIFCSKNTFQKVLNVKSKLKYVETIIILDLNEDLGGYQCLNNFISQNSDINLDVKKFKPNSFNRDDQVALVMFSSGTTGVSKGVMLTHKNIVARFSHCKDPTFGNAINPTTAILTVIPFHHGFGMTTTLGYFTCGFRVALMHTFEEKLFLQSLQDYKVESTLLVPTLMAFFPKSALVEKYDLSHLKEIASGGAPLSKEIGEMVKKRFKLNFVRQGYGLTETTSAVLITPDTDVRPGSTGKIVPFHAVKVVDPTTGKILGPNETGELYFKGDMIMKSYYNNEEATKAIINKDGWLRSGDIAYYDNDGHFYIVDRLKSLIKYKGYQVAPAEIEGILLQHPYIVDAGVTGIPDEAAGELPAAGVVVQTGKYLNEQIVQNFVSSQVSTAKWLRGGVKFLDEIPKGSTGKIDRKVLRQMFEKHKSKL
The assay is described as follows: (§2) Inhibition of luciferase Photuris pennsylvanica by Promega Kinase-Glo assay. The method, boiled down: as §1
A general note: Kinase-Glo measures the ATP left after a reaction by luminescence.

Assay [5] has as its target T1, Luciferin 4-monooxygenase. The assay is described as follows: Inhibition of Photinus pyralis luciferase by Steady-Glo reporter gene assay. The gist of the method: (§3)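 5 nM purified P. pyralis luciferase in SteadyGlo or BrightGlo reporter-gene reagent; no extra ATP or D-luciferin added. 1536-well luminescence. Curves from 16 two-fold concentrations in duplicate, repeated on two or three separate days.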
A general note: Reporter assays use an easily measured gene product as a stand-in for the process of interest.

The target in assay [6] is T1, Luciferin 4-monooxygenase. The experiment in a line: Inhibition of Photinus pyralis luciferase by BrightGlo reporter gene assay. The gist of the method: as §3
Assay [7] addresses T3, Luciferin 4-monooxygenase (Photuris pensylvanica) (UniProt Q27757).
T3 sequence (whole entry): T2 sequence (Q27757 whole entry)
The description is as §2. The method, boiled down: as §1

The nature of assay [8]: Inhibition of Renilla reniformis luciferase.

Structures are written as SMILES. Calls of active or inactive are those of the source. The calls are words filed in the database; no cut-off is given here. Some results are limits rather than exact numbers.

T1 sequence (P08659 whole entry): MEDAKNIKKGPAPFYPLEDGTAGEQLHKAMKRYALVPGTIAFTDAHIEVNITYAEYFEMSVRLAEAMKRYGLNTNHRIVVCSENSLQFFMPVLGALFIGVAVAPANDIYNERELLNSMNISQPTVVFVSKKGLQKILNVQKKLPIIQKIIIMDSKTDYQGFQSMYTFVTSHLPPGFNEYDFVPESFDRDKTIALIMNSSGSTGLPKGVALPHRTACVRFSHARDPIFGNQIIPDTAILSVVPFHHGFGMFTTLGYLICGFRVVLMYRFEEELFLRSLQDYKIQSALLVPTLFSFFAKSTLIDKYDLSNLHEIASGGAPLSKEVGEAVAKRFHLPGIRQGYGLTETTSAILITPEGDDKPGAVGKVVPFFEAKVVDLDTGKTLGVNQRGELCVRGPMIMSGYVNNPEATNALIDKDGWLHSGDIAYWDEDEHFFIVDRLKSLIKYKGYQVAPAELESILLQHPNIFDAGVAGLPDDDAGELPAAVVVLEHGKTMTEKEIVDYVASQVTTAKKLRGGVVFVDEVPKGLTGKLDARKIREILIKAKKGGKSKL

Regarding `COc1ccc2nc(NC(=O)c3ccoc3C)sc2c1`, the IC50 (usually the concentration needed to halve the response being measured) in assay [1] was found to be 2100 nM; in assay [2], 1200 nM; in assay [3] it was 4500 nM; in assay [4], 3600 nM; in assay [5] it was 10300 nM; in assay [6] it was 5900 nM.
In the case of `Clc1ccc(-c2nc(-c3ccccn3)no2)cc1Cl`, the IC50 was determined as 4100 nM in assay [1]; 840 nM in assay [2]; 1900 nM in assay [3]; 19000 nM in assay [4]; 3300 nM in assay [5]; 3900 nM in assay [6].
`Cc1ccc(C(=O)Cn2c3c(sc2=N)CCCC3)cc1`: the concentration for half-maximal inhibition (IC50) was found to be 1100 nM in assay [1]; 320 nM in assay [2]; 1800 nM in assay [3]; 2800 nM in assay [5]; 600 nM in assay [6]. Besides, the outcome in assay [7] was inactive.
Turning to `CC(C)(C)C(=O)Nc1ccc(NC(=O)c2cccc(O)c2)nc1`, the IC50 was 5000 nM in assay [1]; 700 nM in assay [2]; 800 nM in assay [3]; greater than 30000 nM in assay [4]; 800 nM in assay [5]; 7200 nM in assay [6].
`O=C(/C=C\Nc1ccccn1)c1ccc(Cl)cc1`: the IC50 came to 4100 nM in assay [1]; 2000 nM in assay [2]; 4700 nM in assay [3]; 500 nM in assay [5]; 1200 nM in assay [6]. The result in assay [7] was inactive.
Turning to `CCOc1ccc2nc(NC(=O)Nc3cccs3)sc2c1`, the IC50 in assay [1] is 1450 nM; in assay [2], 600 nM; in assay [3] it was 2100 nM; in assay [5] it was 12000 nM; in assay [6], 11300 nM. Further, the outcome in assay [7] was inactive.
As for `CCOc1ccc2nc(NC(=O)c3ccoc3C)sc2c1`, the IC50 was determined as 4200 nM in assay [1]; 650 nM in assay [2]; 5700 nM in assay [3]; 3800 nM in assay [4]; 3600 nM in assay [5]; 4000 nM in assay [6].
For the compound `CCOc1ccc(NC(=O)c2ccccc2OC)cc1`, the IC50 was 2800 nM in assay [1]; 600 nM in assay [2]; 1500 nM in assay [3]; greater than 50000 nM in assay [5]; 8300 nM in assay [6]. Further, the outcome in assay [7] was inactive.
As to `O=C(/C=C\Nc1ccccc1Br)c1ccccn1`, the IC50 in assay [1] came to 170 nM; in assay [2] it was 80 nM; in assay [3], 170 nM; in assay [4], 10000 nM; in assay [5], 200 nM; in assay [6] it was 80 nM. Further, the 50% inhibitory concentration (IC50) in assay [8] was greater than 50000 nM.
Take `CN1CCN(C(=O)COc2ccc(-c3nc4ccccc4s3)cc2)CC1`: the IC50 came to 900 nM in assay [1]; 300 nM in assay [2]; 400 nM in assay [3]; 1000 nM in assay [5]; 6500 nM in assay [6]. In assay [7], the result was inactive.
For the compound `O=C(/C=C\Nc1ccc(F)cc1)c1ccco1`, the IC50 in assay [1] came to 3600 nM; in assay [2], 1000 nM; in assay [3], 1100 nM; in assay [4], 14200 nM; in assay [5] it was 4000 nM; in assay [6] it was 3600 nM.
For `CN(C)c1ccc(N/C=C\C(=O)c2ccccc2)cc1`, the 50% inhibitory concentration (IC50) in assay [1] is 600 nM; in assay [2] it was 210 nM; in assay [3], 400 nM; in assay [4], 3200 nM; in assay [5], 600 nM; in assay [6] it was 700 nM. The same compound returned an IC50 in assay [8] of 11000 nM.
On to `Cc1cccc(C#Cc2ccccc2)n1`, for which the IC50 in assay [1] is 6600 nM; in assay [2] it was 4700 nM; in assay [3], 7400 nM; in assay [5] it was greater than 100000 nM; in assay [6], 30000 nM. In assay [7], the outcome was inactive.
On to `O=C(/C=C\Nc1cccc(F)c1)c1ccc2c(c1)OCO2`, for which the IC50 is 1200 nM in assay [1]; 300 nM in assay [2]; 1200 nM in assay [3]; greater than 50000 nM in assay [4]; 900 nM in assay [5]; 1900 nM in assay [6].
Consider `O=c1c2ccccc2cnn1-c1nc2ccccc2s1`, for which the IC50 is 200 nM in assay [1]; 300 nM in assay [2]; 150 nM in assay [3]; 5100 nM in assay [4]; 600 nM in assay [5]; 700 nM in assay [6].
With `c1ccc(-c2noc(-c3ccc4ccccc4c3)n2)cc1`, the half-inhibitory concentration (IC50) in assay [1] worked out at 1600 nM; in assay [2], 400 nM; in assay [3], 2100 nM; in assay [5], 1400 nM; in assay [6] it was 2600 nM. Further, the outcome in assay [7] was inactive.
`Clc1cccc(-c2nc(-c3ccccn3)no2)c1`: the IC50 was determined as 2100 nM in assay [1]; 500 nM in assay [2]; 700 nM in assay [3]; 7400 nM in assay [4]; 1500 nM in assay [5]; 1200 nM in assay [6]. For the same compound, the IC50 in assay [8] is greater than 50000 nM.
In the case of `c1ccc(-c2noc(-c3ccc4ccccc4c3)n2)nc1`, the IC50 in assay [1] was determined as 220 nM; in assay [2], 100 nM; in assay [3], 220 nM; in assay [4], 11300 nM; in assay [5] it was 200 nM; in assay [6], 200 nM. In assay [8], the 50% inhibitory concentration (IC50) was found to be 25000 nM.
Turning to `COc1cccc(-c2cc(=O)c3ccccc3o2)c1N`, the IC50 is 6400 nM in assay [1]; 6200 nM in assay [2]; 11000 nM in assay [3]; greater than 100000 nM in assay [5]; 60000 nM in assay [6]. The result in assay [7] was inactive.
On to `O=C(N/N=C/c1ccccc1O)c1ccccc1O`, for which the IC50 in assay [1] worked out at 2500 nM; in assay [2], 800 nM; in assay [3], 3600 nM; in assay [5], 20000 nM; in assay [6] it was 2600 nM. In addition, the result in assay [7] was inactive.
As to `Cc1ccc(-c2nc(-c3ccccn3)no2)cc1Cl`, the IC50 in assay [1] was determined as 2100 nM; in assay [2] it was 220 nM; in assay [3] it was 800 nM; in assay [4], 22000 nM; in assay [5] it was 1600 nM; in assay [6] it was 1400 nM.
`C[C@@H](C(=O)O)c1ccc(N2Cc3ccccc3C2=O)cc1` [(R)-INDOPROFEN]: the IC50 was 4700 nM in assay [1]; 200 nM in assay [2]; 3600 nM in assay [3]; greater than 50000 nM in assay [4]; 10000 nM in assay [5]; 5300 nM in assay [6].
Consider `CS(=O)(=O)c1ccc2nc(NC(=O)c3cccs3)sc2c1`, for which the IC50 in assay [1] is 6100 nM; in assay [2], 1100 nM; in assay [3], 1300 nM; in assay [4] it was 9500 nM; in assay [5], 2500 nM; in assay [6], 3200 nM.
`COc1ccc(C(=O)Nc2ccc(C)cn2)c(OC)c1`: the IC50 in assay [1] was determined as 250 nM; in assay [2] it was 80 nM; in assay [3] it was 280 nM; in assay [4], 14200 nM; in assay [5] it was 500 nM; in assay [6] it was 200 nM.
For `COc1ccc(C(=O)NC(=O)Nc2cc(C)ccn2)cc1`, the IC50 in assay [1] stood at 980 nM; in assay [2] it was 410 nM; in assay [3], 370 nM; in assay [4] it was 6900 nM; in assay [5], 1200 nM; in assay [6], 1000 nM.
Regarding `Cc1ccc(-c2nc(-c3ccccc3)no2)c(Cl)c1`, the IC50 in assay [1] is 500 nM; in assay [2] it was 150 nM; in assay [3], 400 nM; in assay [4] it was 10500 nM; in assay [5], 160 nM; in assay [6], 300 nM.
In the case of `O=c1cc(-c2ccccc2O)oc2ccc3ccccc3c12`, the half-maximal inhibitory concentration (IC50) amounted to 700 nM in assay [1]; 50 nM in assay [2]; 200 nM in assay [3]; 14000 nM in assay [4]; 60 nM in assay [5]; 90 nM in assay [6].
On to `Cc1ccc(-c2noc(-c3ccccc3Br)n2)cc1`, for which the IC50 in assay [1] was determined as 3300 nM; in assay [2] it was 1000 nM; in assay [3], 2300 nM; in assay [5], 11000 nM; in assay [6] it was 12000 nM. Also, the outcome in assay [7] was inactive.
Take `Brc1ccc(-c2nc(-c3ccccn3)no2)o1`: the IC50 is 13000 nM in assay [1]; 3200 nM in assay [2]; 5100 nM in assay [3]; 12000 nM in assay [4]; 2600 nM in assay [5]; 12000 nM in assay [6].
For `Cc1cccc(/C=C/c2ccccc2)n1`, the IC50 in assay [1] was 17000 nM; in assay [2] it was 4300 nM; in assay [3], 11000 nM; in assay [4], greater than 50000 nM; in assay [5], greater than 100000 nM; in assay [6], 24000 nM.
As for `Cc1ccc2nc(NC(=O)c3cccs3)sc2c1`, the IC50 in assay [1] is 1400 nM; in assay [2], 500 nM; in assay [3], 1700 nM; in assay [4], greater than 50000 nM; in assay [5], 6900 nM; in assay [6], 6700 nM.
